Experiments:
mTRPC6 mutant ^mF678W = mTRPC6 mutant ^mF678W (Mus musculus, UniProt Q61143, F678W); test: whole-cell patch-clamp, mTRPC6 mutant F678W; assay type: cell-based; conditions: saturated agonist
In short: (§1)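 Transiently transfected HEK293 cells expressing mouse or human TRPC6 WT, or sequence-verified mouse point mutants, recorded 24–48 h post-transfection. Conventional whole-cell clamp at −60 mV and 23 °C, gap-free; test compound applied by Y-tube. Pipette: CsCl/HEPES/BAPTA, 400 nM free Ca2+, pH 7.2. Bath: NaCl-based, 2 mM CaCl2, pH 7.4. EC50 from Hill fit of concentration–current data. Mutant screen used current ratios (10/5 μM or 3/1 μM). At least 3 transfection batches.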

mTRPC6 mutant ^mY657W = test: whole-cell patch-clamp, mTRPC6 mutant Y657W; assay type: cell-based, mouse; conditions: ^mY657W (S1 pocket)
In short: as §1

TRPC6 = molecular target: T1, TRPC6 (Mus musculus, UniProt Q61143); test: macro-patch recordings in outside-out and inside-out configurations; assay type: cell-based
T1 sequence (Q61143 1-930): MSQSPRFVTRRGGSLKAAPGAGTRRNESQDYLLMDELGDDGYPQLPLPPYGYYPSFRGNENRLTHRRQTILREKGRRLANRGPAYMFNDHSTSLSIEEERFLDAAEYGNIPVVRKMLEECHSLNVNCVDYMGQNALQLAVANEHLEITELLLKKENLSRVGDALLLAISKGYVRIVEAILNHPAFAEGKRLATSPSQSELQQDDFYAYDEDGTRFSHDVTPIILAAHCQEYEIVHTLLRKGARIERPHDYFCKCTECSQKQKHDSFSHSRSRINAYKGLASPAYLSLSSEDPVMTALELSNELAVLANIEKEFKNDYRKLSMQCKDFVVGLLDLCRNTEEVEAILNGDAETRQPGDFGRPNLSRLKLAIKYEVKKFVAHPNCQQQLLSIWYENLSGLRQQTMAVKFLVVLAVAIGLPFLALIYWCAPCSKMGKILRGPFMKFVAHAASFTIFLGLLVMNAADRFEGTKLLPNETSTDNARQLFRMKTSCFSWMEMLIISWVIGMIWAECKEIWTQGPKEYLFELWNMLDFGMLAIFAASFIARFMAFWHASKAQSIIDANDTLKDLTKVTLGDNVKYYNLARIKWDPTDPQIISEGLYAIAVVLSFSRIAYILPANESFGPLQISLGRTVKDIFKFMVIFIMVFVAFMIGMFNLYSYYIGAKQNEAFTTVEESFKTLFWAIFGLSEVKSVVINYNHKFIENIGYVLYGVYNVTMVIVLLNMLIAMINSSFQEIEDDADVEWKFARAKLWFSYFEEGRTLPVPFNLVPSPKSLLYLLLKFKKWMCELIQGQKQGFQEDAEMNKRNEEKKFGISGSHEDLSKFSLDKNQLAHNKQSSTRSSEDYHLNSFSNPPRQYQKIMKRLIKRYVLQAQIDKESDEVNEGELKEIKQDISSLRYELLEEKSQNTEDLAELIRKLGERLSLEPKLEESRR
In short: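 Excised outside-out or inside-out patches (macro-patch or single-channel) from transfected HEK293 cells, 24–48 h post-transfection, 23 °C. Polished borosilicate pipettes of 8–12 MΩ; holding potential −60 mV. Same solutions as whole-cell recordings (CsCl-based internal, 400 nM free Ca2+, pH 7.2; NaCl-based external, pH 7.4). Sampled at 50 kHz, 2 kHz filter, low-pass 300 Hz; unitary current and conductance measured.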

Sequence of mTRPC6 mutant ^mF678W (Q61143 whole entry F678W): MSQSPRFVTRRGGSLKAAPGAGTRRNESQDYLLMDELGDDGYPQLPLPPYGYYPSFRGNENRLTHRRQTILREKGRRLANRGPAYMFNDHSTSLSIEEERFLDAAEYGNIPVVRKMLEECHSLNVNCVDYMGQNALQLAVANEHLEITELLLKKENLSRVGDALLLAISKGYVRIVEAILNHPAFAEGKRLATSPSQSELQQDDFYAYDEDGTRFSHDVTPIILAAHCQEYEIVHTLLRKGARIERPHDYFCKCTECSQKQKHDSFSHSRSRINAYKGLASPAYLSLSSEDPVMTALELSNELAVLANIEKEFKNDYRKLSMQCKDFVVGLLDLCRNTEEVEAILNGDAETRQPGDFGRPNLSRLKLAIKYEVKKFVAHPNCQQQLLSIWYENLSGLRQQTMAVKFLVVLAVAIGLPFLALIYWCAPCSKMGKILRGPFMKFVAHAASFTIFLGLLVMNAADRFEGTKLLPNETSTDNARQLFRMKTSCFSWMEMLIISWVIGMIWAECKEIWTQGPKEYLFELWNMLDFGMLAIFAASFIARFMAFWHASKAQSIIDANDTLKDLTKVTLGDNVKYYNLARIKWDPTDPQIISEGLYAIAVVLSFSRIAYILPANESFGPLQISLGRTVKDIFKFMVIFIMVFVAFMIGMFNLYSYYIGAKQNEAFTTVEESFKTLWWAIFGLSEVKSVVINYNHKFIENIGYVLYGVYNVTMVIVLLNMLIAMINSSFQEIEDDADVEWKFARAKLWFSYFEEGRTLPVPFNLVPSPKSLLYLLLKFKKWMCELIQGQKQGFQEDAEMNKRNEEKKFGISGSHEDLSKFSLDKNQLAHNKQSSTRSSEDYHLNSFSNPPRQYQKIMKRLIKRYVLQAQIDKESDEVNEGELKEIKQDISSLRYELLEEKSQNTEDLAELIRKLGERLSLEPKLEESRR

With CCOC(=O)N1CCC(c2cc(O)n3nc(C)c(-c4ccc(F)cc4)c3n2)CC1 [M085, Ethyl 4-(3-(4-fluorophenyl)-7-hydroxy-2-methylpyrazolo[1,5-a]pyrimidin-5-yl)piperidine-1-carboxylate] the “agonist-induced current (channel function)” value (mTRPC6 mutant ^mF678W) was “complete loss of function”, the “ratio of M085 activation current I10 μM/I5 μM” value (mTRPC6 mutant ^mY657W) was 1.68 ± 0.24 and the “current in inside-out configuration” value (TRPC6; 100 μM agonist, inside-out macro-patch) was “no currents were recorded”. For the same molecule, the “current in outside-out configuration” value (TRPC6; 100 μM agonist, outside-out macro-patch) was “could be recorded” and the cell membrane permeability (TRPC6; implied from inside-out/outside-out recordings) was “relatively low”.

From article PMC8458982 (The Journal of Biological Chemistry, 2021)
